In ChEMBL document CHEMBL1122035, “Preparation and evaluation of 2-substituted anthraquinones based on the anthracyclines” (1982):

Experiments:
Nucleic Acid [1] = test: DNA binding property and activity expressed as K; type: nucleic-acid assay
How it was run: (§1)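 Absorbance read at the unbound-drug λmax after 5-min equilibration, against a buffer blank. K and n were obtained by nonlinear regression of absorbance against cumulative DNA volume, using a one- or two-site model.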

Nucleic Acid [2] = test: DNA binding property and activity expressed as Kn; type: nucleic-acid assay; how it was run: as §1
Mus musculus [3] = test: In vivo antitumor activity against P-388 leukemia in mice at the dose of 50 mg/kg.; type: functional
How it was run: (§2)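 P-388 leukemia in mice; compounds given as hydrochloride salts. Screening was done by the NCI Drug Research and Development Program. Result expressed as T/C (%).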

Mus musculus [4] = test: In vivo antitumor activity against P-388 leukemia in mice at the dose of 40 mg/kg.; type: functional; how it was run: as §2
Mus musculus [5] = test: In vivo antitumor activity against P-388 leukemia in mice at the dose of 5 mg/kg.; type: functional; how it was run: as §2
Mus musculus [6] = test: In vivo antitumor activity against P-388 leukemia in mice at the dose of 200 mg/kg.; type: functional; how it was run: as §2
Mus musculus [7] = test: In vivo antitumor activity against P-388 leukemia in mice at the dose of 100 mg/kg.; type: functional; how it was run: as §2

Compound `CCN(CC)CCCNC(=O)Cc1cc(O)c2c(c1O)C(=O)c1ccccc1C2=O.Cl` has a K (Nucleic Acid [1]) of 127000 M⁻¹, a Kn (Nucleic Acid [2]) of 29000 M⁻¹ and a T/C (Mus musculus [3]) of 108%.
Work on `CCN(CC)CCCC(C)NC(=O)Cc1cc(O)c2c(c1O)C(=O)c1ccccc1C2=O.Cl` (stereo not given) yielded a K (Nucleic Acid [1]) of 308000 M⁻¹, a Kn (Nucleic Acid [2]) of 49000 M⁻¹ and a T/C (Mus musculus [4]) of 125%.
`CN(C)CCCNC(=O)c1ccc2c(c1O)C(=O)c1ccccc1C2=O.Cl` gave a K (Nucleic Acid [1]) of 78000 M⁻¹, a Kn (Nucleic Acid [2]) of 9400 M⁻¹ and a T/C (Mus musculus [3]) of 118%.
Compound `CCN(CC)CCCC(C)NC(=O)c1ccc2c(c1O)C(=O)c1ccccc1C2=O.Cl` (stereo not given) has a K (Nucleic Acid [1]) of 78000 M⁻¹, a Kn (Nucleic Acid [2]) of 10100 M⁻¹ and a T/C (Mus musculus [5]) of 106%.
For `CCN(CC)CCNC(=O)c1ccc2c(c1)C(=O)c1ccccc1C2=O.Cl`, the T/C (Mus musculus [6]) was 119%.
`CCN(CC)CCCNC(=O)c1ccc2c(c1O)C(=O)c1ccccc1C2=O` was tested, and the K (Nucleic Acid [1]) was 92000 M⁻¹ and the Kn (Nucleic Acid [2]) was 12900 M⁻¹.
`CN(C)CCCNC(=O)Cc1cc(O)c2c(c1O)C(=O)c1ccccc1C2=O.Cl` was tested, and the K (Nucleic Acid [1]) was 259000 M⁻¹, the Kn (Nucleic Acid [2]) was 65000 M⁻¹ and the T/C (Mus musculus [3]) was 106%.
Work on `CN(C)CCNC(=O)Cc1cc(O)c2c(c1O)C(=O)c1ccccc1C2=O.Cl` yielded a K (Nucleic Acid [1]) of 289000 M⁻¹, a Kn (Nucleic Acid [2]) of 75000 M⁻¹ and a T/C (Mus musculus [7]) of 118%.
Work on `CN(C)CCCNC(=O)c1ccc2c(c1)C(=O)c1ccccc1C2=O.Cl` yielded a K (Nucleic Acid [1]) of 59000 M⁻¹, a Kn (Nucleic Acid [2]) of 11000 M⁻¹ and a T/C (Mus musculus [6]) of 115%.
Compound `CCN(CC)CCNC(=O)Cc1cc(O)c2c(c1O)C(=O)c1ccccc1C2=O.Cl` has a K (Nucleic Acid [1]) of 529000 M⁻¹, a Kn (Nucleic Acid [2]) of 100000 M⁻¹ and a T/C (Mus musculus [7]) of 106%.
In the case of `CCN(CC)CCCC(C)NC(=O)c1ccc2c(c1)C(=O)c1ccccc1C2=O.Cl` (stereo not given), the T/C (Mus musculus [6]) is reported as 127%.
Work on `CCN(CC)CCNC(=O)c1ccc2c(c1O)C(=O)c1ccccc1C2=O` yielded a K (Nucleic Acid [1]) of 46000 M⁻¹ and a Kn (Nucleic Acid [2]) of 9100 M⁻¹.
